Substitutions are numbered along the chain they refer to. Numbers in names are those of the source.
B1: pSTAT3: Tyr-705-phosphorylated STAT3 (protein)
chain: GQANHPTAAVVTEKQQMLEQHLQDVRKRVQDLEQKMKVVENLQDDFDFNYKTLKSQGDMQDLNGNNQSVTRQKMQQLEQMLTALDQMRRSIVSELAGLLSAMEYVQKTLTDEELADWKRRQQIACIGGPPNICLDRLENWITSLAESQLQTRQQIKKLEELQQKVSYKGDPIVQHRPMLEERIVELFRNLMKSAFVVERQPCMPMHPDRPLVIKTGVQFTTKVRLLVKFPELNYQLKIKVCIDKDSGDVAALRGSRKFNILGTNTKVMNMEESNNGSLSAEFKHLTLREQRCGNGGRANCDASLIVTEELHLITFETEVYHQGLKIDLETHSLPVVVISNICQMPNAWASILWYNMLTNNPKNVNFFTKPPIGTWDQVAEVLSWQFSSTTKRGLSIEQLTTLAEKLLGPGVNYSGCQITWAKFCKENMAGKGFSFWVWLDNIIDLVKKYILALWNEGYIMGFISKERERAILSTKPPGTFLLRFSESSKEGGVTFTWVEKDISGKTQIQSVEPYTKQQLNNMSFAEIIMGYKIMDATNILVSPLVYLYPDIPKEEAFGKYCRPESQEHPEADPGSAAPYLKTKFI
modifications: phosphotyrosine at 705; left off: His6, C-terminal, state not stated
B2: I568F: HIES associated STAT3 mutation in the LD (protein)
chain: B1 chain with I442F
modifications: left off: His6, C-terminal, state not stated

Key:
pSTAT3 homodimer [1] = assay: van't Hoff analysis of pSTAT3 monomer-dimer equilibrium by HMQC; format: binding, human; conditions: 25-45 °C, 700 MHz
Procedure, shortened: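 His-tagged pSTAT3 (127-711), co-expressed with tyrosine kinase in E. coli TKB1, deuterated with Ile Cδ1 methyl 13CH3 labeling, in deuterated 10 mM MES pH 5.5, 2 mM TCEP, 0.03% sodium azide, 100% D2O. 2D 1H-13C HMQC at 700 MHz at 25, 30, 32, 34, 36, 38, 40 and 45 °C. Keq is the population ratio of exchanging species (a) and (b); ΔH0 and ΔS0 come from a linear fit of ln(Keq) vs 1/T.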

pSTAT3 homodimer [2] = assay: NMR CSP of pSTAT3 dimer versus uSTAT3; format: binding, human; conditions: 2D 13C-1H HMQC, 25 °C
pSTAT3 = assay: 13C SQ-CPMG relaxation dispersion; set-up: species or system human; conditions: 35 °C, 600 and 700 MHz, ~170 μM pSTAT3
I568F STAT3 = assay: NMR CSP of I568F STAT3 relative to WT; set-up: species or system human; conditions: 2D 13C-1H HMQC Ile spectra

| Molecule | ΔS° of monomer-dimer equilibrium (I568 and I654) (pSTAT3 homodimer [1]; residues I568 (LD) and I654 (SH2)) | ΔS° of monomer-dimer equilibrium (I653 and I711) (pSTAT3 homodimer [1]; residues I653 and I711) | CSPs of pSTAT3 dimer (pSTAT3 homodimer [2]) | change in Rex of I568, pSTAT3 dimer versus pY904-bound uSTAT3 (pSTAT3) | CSP of I568F mutant relative to WT (I568F STAT3) |
| --- | --- | --- | --- | --- | --- |
| B1 | 47.0 ± 3.7 cal/mol•K | 42.2 ± 1.6 cal/mol•K | Additional CSPs unique to pSTAT3 were observed at I653 and I711 | Larger increases in the Rex of I568 were observed for the dimeric pSTAT3 than for pY904-bound uSTAT3 |  |
| B2 |  |  |  |  | significant CSP relative to WT protein in all structured domains of STAT3, from the CCD to SH2 |

From publication PMC4767637 (Journal of molecular biology, 2016)
